Reference: ChEMBL document CHEMBL1165904, “Design, synthesis and 3D-QSAR of beta-carboline derivatives as potent antitumor agents” (Eur J Med Chem, 2010)

How the values were obtained:
Type in all cases: functional, cell-based
Bel-7402 = assay: Cytotoxicity against human Bel7402 cells by MTT assay
How it was run: (§1)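 Tumour cells cultured in RPMI-1640 with 10% (v/v) fetal calf serum plus penicillin and streptomycin, at 37 °C, humidified 5% CO2. Compounds from DMSO stocks; final DMSO in medium 2% (v/v) or lower. Assay in 96-well microtitre cultures with MTT staining. IC50 taken as concentration causing 50% growth inhibition relative to untreated cells.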

MCF7 = assay: Cytotoxicity against human MCF7 cells by MTT assay; how it was run: as §1
HeLa = assay: Cytotoxicity against human HeLa cells by MTT assay; how it was run: as §1
BGC-823 = assay: Cytotoxicity against human BGC823 cells by MTT assay; how it was run: as §1
HepG2 = assay: Cytotoxicity against human HepG2 cells by MTT assay; how it was run: as §1

Row | Structure (SMILES) | IC50 (Bel-7402) | IC50 (MCF7) | IC50 (HeLa) | IC50 (BGC-823) | IC50 (HepG2; read-out: IC50) | IC50 (HepG2; read-out: pIC50 (converted))
1 | CCCCOc1ccc2c3ccnc(C)c3n(CC(C)C)c2c1 | 42.5 µM | 7.2 µM | 20.8 µM | 12.1 µM | 12.1 µM | 12 µM
2 | CCOC(=O)c1cc2c3ccccc3n(Cc3ccc(F)cc3)c2cn1 | > 200 µM | > 200 µM | > 200 µM | > 200 µM | > 200 µM | –
3 | O=C(NCCO)c1cc2c3ccccc3n(Cc3ccc(F)cc3)c2cn1 | > 200 µM | > 200 µM | > 200 µM | > 200 µM | > 200 µM | –
4 | COc1ccc2c(c1)[nH]c1c(C)[n+](Cc3ccccc3)ccc12 | 64.2 µM | 76.2 µM | 77.6 µM | 67.4 µM | 54.6 µM | 55 µM
5 | CCCCn1c2ccccc2c2cc(CO)nc(C)c21 | 122 µM | 107 µM | 100 µM | 127 µM | 128 µM | 129 µM
6 | CCCCn1c2ccccc2c2cc(C=O)nc(C)c21 | 123 µM | 154 µM | 169 µM | > 200 µM | 143 µM | 145 µM
7 | CCCCn1c2ccccc2c2cc(C(=O)NCCO)nc(-c3cc(OC)c(OC)c(OC)c3)c21 | > 200 µM | 105 µM | > 200 µM | – | – | –
8 | Cc1nccc2c3ccc(OCc4ccccc4)cc3n(CC(C)C)c12 | 26.8 µM | 54.1 µM | 50.5 µM | 36 µM | 22.2 µM | 22.4 µM
9 | Cc1nccc2c3ccc(OC(C)C)cc3n(CCCc3ccccc3)c12 | 36.2 µM | 45.3 µM | 48.6 µM | 16.3 µM | 14.6 µM | 14.5 µM
10 | CCCC[n+]1ccc2c(c1)[nH]c1ccccc12 | 302 µM | 338 µM | 130 µM | 326 µM | 94 µM | 93.3 µM
11 | c1ccc(C[n+]2ccc3c(c2)[nH]c2ccccc23)cc1 | 65.1 µM | 91.3 µM | 85.4 µM | 91.8 µM | 77.3 µM | 77.6 µM
12 | CCOc1ccc2c3ccnc(C)c3n(CC)c2c1 | 27.4 µM | 14.4 µM | 30.7 µM | 57.1 µM | 68.9 µM | 69.2 µM
13 | CCn1c2cc(OCc3c(F)c(F)c(F)c(F)c3F)ccc2c2ccnc(C)c21 | 241 µM | 103 µM | 258 µM | 238 µM | 236 µM | 234 µM
14 | CCCCn1c2cc(OCC)ccc2c2ccnc(C)c21 | 36.1 µM | 12 µM | 32.1 µM | 37.2 µM | 43.3 µM | 43.7 µM
15 | CCCCn1c2cc(OC(C)C)ccc2c2ccnc(C)c21 | 26.8 µM | 19.5 µM | 21.2 µM | 19.1 µM | 30.2 µM | 30.2 µM
16 | CCCCCCCCCCOc1ccc2c3ccnc(C)c3n(CCCC)c2c1 | 18.8 µM | 62.7 µM | 106 µM | 28.4 µM | 127 µM | 126 µM
17 | Cc1c2[nH]c3ccccc3c2cc[n+]1CCCc1ccccc1 | 20.5 µM | 23.8 µM | 49.8 µM | 3.5 µM | 33 µM | 33.1 µM
18 | c1ccc(CCC[n+]2ccc3c(c2)[nH]c2ccccc23)cc1 | 24.6 µM | 5.7 µM | 44.3 µM | 7.1 µM | 44.6 µM | 44.7 µM
19 | CCn1c2cc(O)ccc2c2ccnc(C)c21 | 165 µM | 106 µM | 70.3 µM | 160 µM | 134 µM | 135 µM
20 | Cc1c2[nH]c3ccccc3c2cc[n+]1Cc1ccccc1 | 74 µM | 89.2 µM | 69.2 µM | 77.4 µM | 69.5 µM | 69.2 µM
21 | O=C(NCCO)c1cc2c3ccccc3n(CCCc3ccccc3)c2cn1 | > 200 µM | > 200 µM | > 200 µM | > 200 µM | > 200 µM | –
22 | OCc1cc2c3ccccc3n(Cc3ccc(F)cc3)c2cn1 | > 200 µM | > 200 µM | > 200 µM | > 200 µM | > 200 µM | –
23 | CCCCn1c2ccccc2c2cc(C(=O)NCCN)ncc21 | 115 µM | 18.5 µM | 26.9 µM | 53.2 µM | 82.9 µM | 83.2 µM
24 | CCn1c2cc(OCc3c(F)c(F)c(F)c(F)c3F)ccc2c2cc[n+](Cc3ccccc3)c(C)c21 | 4 µM | 5.7 µM | 0.93 µM | 4.6 µM | 1.6 µM | 1.58 µM

Row | Structure (SMILES) | IC50 (Bel-7402) | IC50 (MCF7) | IC50 (HeLa) | IC50 (BGC-823) | IC50 (HepG2; read-out: IC50) | IC50 (HepG2; read-out: pIC50 (converted))
25 | CCCCOc1ccc2c3cc[n+](Cc4ccccc4)c(C)c3n(CC(C)C)c2c1 | 5.3 µM | 5.3 µM | 2.6 µM | 6.8 µM | 1.8 µM | 1.82 µM
26 | Cc1c2c(cc[n+]1Cc1ccccc1)c1ccc(OCc3ccccc3)cc1n2CC(C)C | 5 µM | 3.9 µM | 12.4 µM | 5.2 µM | 1.9 µM | 1.91 µM
27 | Cc1nccc2c3ccc(OCc4ccccc4)cc3n(CCCc3ccccc3)c12 | 29.4 µM | 63.3 µM | 72.6 µM | 19.5 µM | 15.7 µM | 15.8 µM
28 | Cc1nccc2c3ccc(OCc4c(F)c(F)c(F)c(F)c4F)cc3n(CCCc3ccccc3)c12 | 18.6 µM | 38.7 µM | 73.5 µM | 7.88 µM | 147 µM | 148 µM
29 | Cc1nccc2c3ccc(O)cc3n(CCCc3ccccc3)c12 | 35.1 µM | 34.5 µM | 45.3 µM | 29.9 µM | 28.3 µM | 28.2 µM
30 | CCCCn1c2cc(O)ccc2c2ccnc(C)c21 | 69.5 µM | 46.9 µM | 89.8 µM | 90.2 µM | 81.5 µM | 81.3 µM
31 | CCOC(=O)c1cc2c([nH]c3ccccc32)c(-c2cc(OC)c(OC)c(OC)c2)n1 | > 200 µM | 123 µM | > 200 µM | > 200 µM | 167 µM | 166 µM
32 | CCCCn1c2ccccc2c2cc(C(=O)NCCCCCCN)ncc21 | 58.5 µM | 42.8 µM | 53 µM | 110 µM | 95.8 µM | 95.5 µM
33 | CCCCn1c2ccccc2c2cc(C(=O)NCCO)nc(C)c21 | 90.6 µM | 97.3 µM | 80.4 µM | 45 µM | 140 µM | 141 µM
34 | CCCCn1c2ccccc2c2cc(C(=O)NCCN)nc(C)c21 | 56 µM | 7.5 µM | 13.3 µM | 17.3 µM | 21.9 µM | 21.9 µM
35 | O=C(NCCO)c1cc2c3ccccc3n(Cc3ccccc3)c2cn1 | > 200 µM | > 200 µM | > 200 µM | > 200 µM | > 200 µM | –
36 | NCCCCCCNC(=O)c1cc2c3ccccc3n(Cc3ccccc3)c2cn1 | 56.8 µM | 54.1 µM | 24.2 µM | 34.8 µM | 58.7 µM | 58.9 µM
37 | CCCCn1c2ccccc2c2cc(C(=O)OCC)nc(-c3cc(OC)c(OC)c(OC)c3)c21 | > 200 µM | > 200 µM | > 200 µM | – | > 200 µM | –
38 | CCCCn1c2ccccc2c2cc(C(=O)O)nc(-c3cc(OC)c(OC)c(OC)c3)c21 | 187 µM | 115 µM | 166 µM | 36.2 µM | 208 µM | 209 µM
39 | CCCCOc1ccc2c3ccnc(C)c3n(CCCC)c2c1 | 69.9 µM | 17.3 µM | 17.4 µM | 15.8 µM | 15.5 µM | 15.5 µM
40 | O=Cc1cc2c3ccccc3n(Cc3ccc(F)cc3)c2cn1 | > 200 µM | > 200 µM | > 200 µM | > 200 µM | > 200 µM | –
41 | CCCCCCCCOc1ccc2c3cc[n+](Cc4ccccc4)c(C)c3n(CCCc3ccccc3)c2c1 | 2 µM | 5.3 µM | 2.2 µM | 3.9 µM | 3.9 µM | 3.89 µM
42 | CCOc1ccc2c3cc[n+](Cc4ccccc4)c(C)c3n(CC)c2c1 | 12.6 µM | 8.1 µM | 2.2 µM | 9.2 µM | 14.3 µM | 14.5 µM
43 | CCCCCCCCOc1ccc2c3ccnc(C)c3n(CCCc3ccccc3)c2c1 | 21.8 µM | 45.9 µM | 69.6 µM | 17.4 µM | 105 µM | 105 µM
44 | NCCNC(=O)c1cc2c3ccccc3n(Cc3ccccc3)c2cn1 | 51.7 µM | 51.6 µM | 42.8 µM | 11.9 µM | 104 µM | 105 µM
45 | CCOC(=O)c1cc2c([nH]c3ccccc32)c(C)[n+]1Cc1ccccc1 | 56.2 µM | 44.9 µM | 101 µM | 55.3 µM | 53 µM | 52.5 µM
46 | Cc1nccc2c3ccc(O)cc3n(CC(C)C)c12 | 114 µM | 96.9 µM | 68.3 µM | 140 µM | 116 µM | 115 µM
47 | Cc1nc(C(=O)NCCN)cc2c3ccccc3n(Cc3ccccc3)c12 | 53.6 µM | 4.7 µM | 11 µM | 20.3 µM | 34.8 µM | 34.7 µM
